Measurements from ChEMBL document CHEMBL3877292, “Synthesis and evaluation of novel hybrids β-carboline-4-thiazolidinones as potential antitumor and antiviral agents” (Eur J Med Chem, 2016).

Experiments:
[1] = Antiproliferative activity against human NCI-H460 cells after 48 hrs by SRB assay; assay type: functional; settings: NCI-H460, 48 h
Summary of the method: (§1)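 Cells grown in RPMI 1640 with 5% FBS, with penicillin/streptomycin in experimental cultures. Exposed in triplicate to 0.25, 2.5, 25 and 250 µg/mL in DMSO/RPMI for 48 h at 37 °C under 5% CO2. Plates were TCA-fixed before (T0) and after treatment, then stained with sulforhodamine B and read at 540 nm. GI50 was obtained by non-linear regression against untreated growth. Doxorubicin served as positive control.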

[2] = Antiproliferative activity against human PC3 cells after 48 hrs by SRB assay; assay type: functional; settings: PC-3, 48 h; summary of the method: as §1
[3] = Antiproliferative activity against human HT-29 cells after 48 hrs by SRB assay; assay type: functional; settings: HT-29, 48 h; summary of the method: as §1
[4] = Antiproliferative activity against human OVCAR3 cells after 48 hrs by SRB assay; assay type: functional; settings: OVCAR-3, 48 h; summary of the method: as §1
[5] = Antiproliferative activity against human MCF7 cells after 48 hrs by SRB assay; assay type: functional; settings: MCF7, 48 h; summary of the method: as §1
[6] = Antiproliferative activity against human 786-0 cells after 48 hrs by SRB assay; assay type: functional; settings: 786-0, 48 h; summary of the method: as §1
[7] = Antiproliferative activity against human U251 cells after 48 hrs by SRB assay; assay type: functional; settings: U-251, 48 h; summary of the method: as §1
[8] = Antiproliferative activity against human UACC62 cells after 48 hrs by SRB assay; assay type: functional; settings: UACC-62, 48 h; summary of the method: as §1
[9] = Antiproliferative activity against human NCI/ADR-RES cells after 48 hrs by SRB assay; assay type: functional; summary of the method: as §1
[10] = Selectivity index, ratio of CC50 for Herpes simplex type I KOS infected African green monkey Vero cells to EC50 for Herpes simplex virus type 1 KOS; assay type: toxicity, cell-based; settings: Herpes simplex virus type 1 KOS infected Vero cells, read-out: Ratio CC50/EC50
Summary of the method: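 SI calculated as CC50/EC50. CC50 is the 50% cytotoxic concentration on Vero cells by sulforhodamine B, tested in triplicate from 0.1 to 1000 µg/mL. EC50 is the concentration protecting 50% of cells against HSV-1, with acyclovir as HSV-1 standard and drug-free cells as control.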

Human alphaherpesvirus 1 = assay: Antiviral activity against Herpes simplex type I KOS; assay type: functional; settings: Human alphaherpesvirus 1, KOS
[11] = Cytotoxicity against African green monkey Vero cells after 48 hrs by SRB assay; assay type: toxicity, cell-based; settings: chlorocebus sabaeus
Summary of the method: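 Vero (ATCC CCL81) cells grown in DMEM with 10% FBS and gentamicin at 37°C, 5% CO2. Cells exposed in triplicate to 1000, 500, 100, 10, 1 and 0.1 µg/mL, with untreated cells as control. Viability read by sulforhodamine B colorimetry. CC50 is the concentration giving 50% cytotoxicity.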

Row | Compound | GI50 [1] [µM] | GI50 [2] [µM] | GI50 [3] [µM] | GI50 [4] [µM] | GI50 [5] [µM] | GI50 [6] [µM] | GI50 [7] [µM] | GI50 [8] [µM] | GI50 [9] [µM] | selectivity ratio [10] | EC50 (Human alphaherpesvirus 1) [µM] | CC50 at 48 h [11] [µM]
1 | O=C(NN1C(=O)CSC1c1ccccc1Cl)c1cc2c([nH]c3ccccc32)c(-c2ccccc2)n1 (stereo unspecified) | > 100 | > 100 | > 100 | > 100 | > 100 | > 100 | > 100 | > 100 | > 100 |  |  | 
2 | CCN1C(=O)CS/C1=N\NC(=O)c1cc2c([nH]c3ccccc32)c(-c2cccc([N+](=O)[O-])c2)n1 | > 100 |  | > 100 | > 100 | > 100 | > 100 | > 100 |  | 3.27 | 20.7 | 86.5 | 1790
3 | O=C(NN1C(=O)CSC1c1cccs1)c1cc2c([nH]c3ccccc32)c(-c2ccccc2)n1 (stereo unspecified) | > 100 | > 100 | > 100 | > 100 | > 100 | > 100 | > 100 | > 100 | > 100 |  |  | 
4 | O=C1CS/C(=N\NC(=O)c2cc3c([nH]c4ccccc43)c(-c3ccccc3F)n2)N1 | 21.1 |  | 32.4 | 12.3 | 11.9 | 20.3 | 9.57 |  | 66.4 | 54.9 | 19.6 | 1070
5 | CCN1C(=O)CS/C1=N\NC(=O)c1cc2c([nH]c3ccccc32)c(-c2ccccc2)n1 | > 100 |  | > 100 | > 100 | 17.2 |  | 0.46 |  | 8.89 |  |  | 
6 | CCN1C(=O)CS/C1=N\NC(=O)c1cc2c([nH]c3ccccc32)c(-c2ccc(N(C)C)cc2)n1 | 59 |  | 65.7 | 2.42 | 54.9 | 6.61 | 63.3 |  | 2.6 | 243 | 6.78 | 1650
7 | O=C(N/N=C1\SCC(=O)N1c1ccccc1)c1cc2c([nH]c3ccccc32)c(-c2ccccc2)n1 | 37.2 |  | > 100 | 17.5 | 28 | 13.6 | 17.5 |  | 3.13 | 18.8 | 78.9 | 1480
8 | CCN1C(=O)CS/C1=N\NC(=O)c1cc2c([nH]c3ccccc32)c(-c2ccccc2Cl)n1 | 4.12 |  | 88.9 | 3.97 | 6.84 |  | 0.74 |  | 0.25 |  | > 100 | 1400
9 | CN(C)c1ccc(-c2nc(C(=O)N/N=C3\SCC(=O)N3c3ccccc3)cc3c2[nH]c2ccccc23)cc1 | 17.9 |  | 38.1 | > 100 | 15 | 3.97 | 12.5 |  | 35.4 | 16.4 | 50 | 817
10 | CCN1C(=O)CS/C1=N\NC(=O)c1cc2c([nH]c3ccccc32)c(-c2ccc(OC)cc2)n1 | 8.56 |  | 9.62 | 6.52 | 6.52 |  | 1.95 |  | 12.2 | 65.2 | 26.6 | 1730
11 | CCN1C(=O)CS/C1=N\NC(=O)c1cc2c([nH]c3ccccc32)c(-c2ccccc2F)n1 | > 100 |  | > 100 | > 100 | > 100 | > 100 | > 100 |  | > 100 |  | > 100 | 2980
12 | COc1ccc(-c2nc(C(=O)N/N=C3/NC(=O)CS3)cc3c2[nH]c2ccccc23)cc1 | 7.15 |  | 16.5 | 1.12 | 0.49 | 9.98 |  |  | > 100 |  |  | 
13 | O=C(N/N=C1\SCC(=O)N1c1ccccc1)c1cc2c([nH]c3ccccc32)c(-c2cccc([N+](=O)[O-])c2)n1 | 3.91 |  | 2.28 | 0.83 | 2.36 | 1.53 | 1.59 |  | 0.19 | 67.8 | 17.2 | 1170
14 | CN(C)c1ccc(-c2nc(C(=O)NN3C(=O)CSC3c3ccccc3)cc3c2[nH]c2ccccc23)cc1 (stereo unspecified) | > 100 |  | > 100 | > 100 | > 100 | > 100 | 64.5 |  | 64.5 | 592 | 0.8 | 467
15 | O=C1CS/C(=N\NC(=O)c2cc3c([nH]c4ccccc43)c(-c3ccccc3)n2)N1 | 18.2 |  | 19.5 | 9.88 | 11.4 | 16.3 | 15.8 |  | 28.1 | 24.4 | 102 | 2490
16 | O=C(NN1C(=O)CSC1c1ccccc1)c1cc2c([nH]c3ccccc32)c(-c2ccccc2F)n1 (stereo unspecified) | > 100 |  | > 100 | 0.73 | 63.1 | > 100 | 84.1 |  | > 100 | 21 | 30.3 | 637
17 | O=C1CS/C(=N\NC(=O)c2cc3c([nH]c4ccccc43)c(-c3ccccc3Cl)n2)N1 | 3.85 |  | 10.8 | 0.01 | 1.42 | 6.1 |  |  | > 100 |  | > 100 | 766
18 | O=C(NN1C(=O)CSC1c1ccccc1)c1cc2c([nH]c3ccccc32)c(-c2ccccc2)n1 (stereo unspecified) | > 100 | 7.23 | > 100 | 1.58 | 19.1 | > 100 | 0.25 | 80.4 | 18.4 | 235 | 2.15 | 506
19 | O=C(NN1C(=O)CSC1c1ccccc1)c1cc2c([nH]c3ccccc32)c(-c2cccc([N+](=O)[O-])c2)n1 (stereo unspecified) | > 100 |  | > 100 | 1.25 | > 100 | > 100 | > 100 |  | > 100 | 534 | 2.02 | 1080
20 | O=C1CS/C(=N\NC(=O)c2cc3c([nH]c4ccccc43)c(-c3cccc([N+](=O)[O-])c3)n2)N1 | > 100 |  | > 100 | > 100 | 40.1 | 16.1 |  |  | 0.62 |  |  | 
21 | O=C(N/N=C1\SCC(=O)N1c1ccccc1)c1cc2c([nH]c3ccccc32)c(-c2ccccc2F)n1 | > 100 |  | > 100 | > 100 | > 100 | > 100 | > 100 |  | > 100 |  | > 100 | 339
